The values below come from ChEMBL document CHEMBL4251616, “Multifunctional thiosemicarbazones and deconstructed analogues as a strategy to study the involvement of metal chelation, Sigma-2 (σ2) receptor and P-gp protein in the cytotoxic action: In vitro and in vivo activity in pancreatic tumors” (Eur J Med Chem, 2018).

In one assay the test system is ASPC1. Put plainly: Cytotoxicity against human AsPC1 cells after 48 hrs by MTT assay. It is filed as functional, cell-based. Particulars: ASPC1, 48 h. The gist of the method: (§1)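 Pancreatic lines kept at 37 °C, 5% CO2. AsPC1, BxPC3 and Panc02 grown in RPMI with 10% FBS. MIAPaCa2 in DMEM with 10% FBS and 2.5% horse serum. PANC1 in DMEM with 10% FBS. KCKO in RPMI with 10% FBS plus pyruvate, HEPES and glutamine. KP02 in DMEM/F12 with 10% FBS.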
Background: Formazan colour is commonly taken as a measure of viable cells.

The target in assay [1] is ATP-dependent translocase ABCB1 (Homo sapiens, UniProt P08183). Put plainly: Inhibition of human MDR1 expressed in MDCK-MDR1 cells assessed as calcein cell accumulation after 30 mins by spectrofluorimetry. It is filed as cell-based. The gist of the method:
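Confluent MDCK-MDR1 monolayers given test compound (0.1-100 µM) for 30 min at 37 °C, then calcein-AM at 2.5 µM final for 30 min. Washed with ice-cold PBS and read at ex 485 / em 535 nm. Fluorescence rise over untreated basal level fitted against log dose to give EC50; n ≥ 3 experiments in duplicate.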

Another assay deals with Panc02. The experiment in a line: Cytotoxicity against mouse Panc02 cells after 48 hrs by MTT assay. It is filed as functional, cell-based. Particulars: Panc02, 48 h. The gist of the method: as §1
Assay [2] in a line: Cytotoxicity against mouse KCKO cells after 48 hrs by MTT assay. Format: functional, cell-based. The gist of the method:
as §1

Assay [3] in a line: Cytotoxicity against mouse Kp02 cells after 48 hrs by MTT assay. It is filed as functional, cell-based. The gist of the method: as §1
The subject of a further assay is BXPC-3. Put plainly: Cytotoxicity against human BxPC3 cells after 48 hrs by MTT assay. Format: functional, cell-based. Particulars: BXPC-3, 48 h. The gist of the method: as §1
The next assay relates to MIA PaCa-2. The experiment in a line: Cytotoxicity against human MIAPaCa2 cells after 48 hrs by MTT assay. Format: functional, cell-based. Particulars: MIA PaCa-2, 48 h. The method in brief:
as §1

The structures appear in SMILES notation.

Broadly, the EC50 is the concentration needed to bring the measured effect to its halfway point.

ATP-dependent translocase ABCB1, sequence (P08183 whole entry): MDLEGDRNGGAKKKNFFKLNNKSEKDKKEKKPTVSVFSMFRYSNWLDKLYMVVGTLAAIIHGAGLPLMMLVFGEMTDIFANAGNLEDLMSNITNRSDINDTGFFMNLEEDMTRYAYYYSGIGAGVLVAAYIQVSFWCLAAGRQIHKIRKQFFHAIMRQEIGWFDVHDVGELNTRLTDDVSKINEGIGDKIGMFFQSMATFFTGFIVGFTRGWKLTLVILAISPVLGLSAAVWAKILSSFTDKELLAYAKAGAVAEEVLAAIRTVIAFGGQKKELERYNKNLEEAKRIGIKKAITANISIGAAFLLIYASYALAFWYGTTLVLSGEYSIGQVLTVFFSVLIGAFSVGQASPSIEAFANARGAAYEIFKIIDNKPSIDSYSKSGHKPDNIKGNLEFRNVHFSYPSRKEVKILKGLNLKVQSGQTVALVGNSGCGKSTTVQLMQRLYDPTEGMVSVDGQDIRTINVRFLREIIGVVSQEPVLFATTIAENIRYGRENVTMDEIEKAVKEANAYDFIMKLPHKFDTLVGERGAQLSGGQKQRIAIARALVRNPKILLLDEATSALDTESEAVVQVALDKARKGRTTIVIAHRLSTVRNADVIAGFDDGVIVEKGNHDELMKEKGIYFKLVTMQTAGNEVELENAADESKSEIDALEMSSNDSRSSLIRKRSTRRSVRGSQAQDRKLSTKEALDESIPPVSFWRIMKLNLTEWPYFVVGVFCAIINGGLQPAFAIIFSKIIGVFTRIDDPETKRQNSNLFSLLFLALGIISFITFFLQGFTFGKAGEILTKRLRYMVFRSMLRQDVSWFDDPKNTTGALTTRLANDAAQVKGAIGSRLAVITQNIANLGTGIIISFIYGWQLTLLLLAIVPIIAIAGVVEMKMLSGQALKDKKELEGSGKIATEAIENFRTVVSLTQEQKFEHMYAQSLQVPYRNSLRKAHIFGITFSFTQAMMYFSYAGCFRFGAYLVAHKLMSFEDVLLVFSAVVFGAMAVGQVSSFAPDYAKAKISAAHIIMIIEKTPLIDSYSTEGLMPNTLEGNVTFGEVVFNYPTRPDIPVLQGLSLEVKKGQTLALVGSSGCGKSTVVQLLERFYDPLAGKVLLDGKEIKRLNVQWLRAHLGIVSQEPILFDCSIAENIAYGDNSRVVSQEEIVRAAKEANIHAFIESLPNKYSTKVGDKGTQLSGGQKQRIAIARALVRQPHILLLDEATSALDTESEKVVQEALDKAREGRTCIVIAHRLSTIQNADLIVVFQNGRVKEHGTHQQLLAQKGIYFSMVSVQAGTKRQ

Regarding `COc1cc2c(cc1OC)CN(CCCCn1ccc3ccccc31)CC2`, the EC50 with ASPC1 is above 100 µM; in assay [1], 6.09 µM; with Panc02, above 100 µM; in assay [2] it was 77 µM; in assay [3], 49 µM; in the assay on BXPC-3, above 100 µM. The molecule further had an EC50 in the assay with MIA PaCa-2 of 40 µM.

Consider `c1ccc2c(c1)ccn2CCCCN1CCN(C2CCCCC2)CC1`, for which the EC50 with ASPC1 is above 100 µM; in assay [1], 0.46 µM; in the assay on Panc02, above 100 µM; in assay [2] it was 67 µM; in assay [3], 70 µM; with BXPC-3, above 100 µM. Besides, in the assay with MIA PaCa-2, the EC50 worked out at 79 µM.
